Compounds with a hit are over-represented: about 3.3% of the library has one in this group of screens.
ABCG2 block: ABCG2 efflux pump inhibitors, primary screen, multiplex with ABCB1, IgMXP3 cells, flow cytometry; Broad substrate specificity ATP-binding cassette transporter ABCG2 (Homo sapiens), Q9UNQ0; JC-1 efflux; inhibition, % at 6.6 µM; actives 0.1% (n = 190,000);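 active means inhibition above 80%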;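 further: 0% = DMSO and 100% = nicardipine control wells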
Target sequence (Q9UNQ0 whole entry, looked up): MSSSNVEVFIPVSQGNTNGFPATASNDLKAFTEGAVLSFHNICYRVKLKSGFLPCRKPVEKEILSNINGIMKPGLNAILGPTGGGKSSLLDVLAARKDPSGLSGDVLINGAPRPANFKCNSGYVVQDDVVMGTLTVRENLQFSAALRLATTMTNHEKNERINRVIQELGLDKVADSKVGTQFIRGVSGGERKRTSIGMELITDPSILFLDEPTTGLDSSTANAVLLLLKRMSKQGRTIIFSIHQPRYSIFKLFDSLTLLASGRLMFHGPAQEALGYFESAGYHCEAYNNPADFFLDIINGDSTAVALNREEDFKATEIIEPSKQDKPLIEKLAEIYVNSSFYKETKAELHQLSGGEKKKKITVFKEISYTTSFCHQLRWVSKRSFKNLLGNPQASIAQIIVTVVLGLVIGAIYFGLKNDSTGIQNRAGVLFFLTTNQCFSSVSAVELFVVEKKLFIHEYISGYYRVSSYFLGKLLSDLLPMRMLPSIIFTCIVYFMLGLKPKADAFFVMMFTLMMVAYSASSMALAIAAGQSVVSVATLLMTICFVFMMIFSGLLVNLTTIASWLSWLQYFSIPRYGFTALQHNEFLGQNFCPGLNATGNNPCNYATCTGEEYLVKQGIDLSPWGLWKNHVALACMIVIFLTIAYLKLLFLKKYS
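test system = two drug-resistant human cell lines, ABCG2 and ABCB1 | amount = 3 million cells/mL final, two lines in 1:1 ratio | reagent = JC-1 transporter substrate | doses = one concentration, 6.6 µM final | incubation = 10 min at 25 °C | signal = flow cytometric JC-1 green MFI at 530 nm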
PMI act hi M6P: human PMI activators, high substrate, primary screen, biochemical, fluorescence intensity, near-saturating mannose 6-phosphate. coupled PMI enzyme assay, resazurin fluorescence, 20 min; active compounds read high; 1 = untreated enzyme, 0 = substrate-free blank. activation factor at 20 µM. actives 0.34% (n = 190,000). AID 1216, 2008;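 active means activation factor of 2 or more at 20 µM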
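Test system: human phosphomannose isomerase with PGI, G6PDH, diaphorase coupling enzymes; amount: 15 ng/mL PMI; incubation: enzyme reaction with compound 20 min at room temperature; technique: resorufin fluorescence (Ex 544/Em 590 nm) from resazurin via diaphorase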
PMI act: activators of human PMI, primary screen, biochemical, fluorescence intensity, near-Km mannose 6-phosphate | purified human PMI, coupled resazurin fluorescence, 20 min; active compounds read high; 1 = vehicle control, 0 substrate-free wells | actives 0.005% (n = 190,000) | activation factor at 20 µM | AID 1214, 2008 | Mannose-6-phosphate isomerase (Homo sapiens), P34949;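 active means activation factor of 2 or more at 20 µM, relative to plate controls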
ABCB1 block: ABCB1 efflux pump inhibitors, primary screen, cell-based, multiplex, flow cytometry, ABCG2 counter-screen. ATP-dependent translocase ABCB1 (Homo sapiens), P08183. CCRF-Adr cells, JC-1 efflux. inhibition, % at 6.6 µM. actives 0.067% (n = 190,000); in the data active means inhibition above about 40%;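 further: 0% = vehicle and 100% = reference inhibitor; higher value means more JC-1 retained so stronger ABCB1 efflux block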
KCC2 mod: KCC2 cotransporter modulators, thallium flux, primary screen, cell-based, HEK293 KCC2, FluoZin-2 fluorescence, MLSMR; Solute carrier family 12 member 5 (Homo sapiens), Q9H2X9; KCC2 cells, thallium flux FluoZin-2 fluorescence; B-score of Tl+ flux slope (higher = more flux/activation; lower = inhibition) at 10 µM; actives 2.2% (n = 190,000);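 active means thallium flux slope and its plate-corrected score both differing from the plate sample mean at a set confidence after two filtering rounds, in either direction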;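 further: slope of fluorescence scaled to starting intensity during 10 to 20 s after thallium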
ROMK mod: ROMK potassium channel modulators, primary screen, cell-based, thallium flux, MLSMR library; Tet-inducible ROMK, thallium flux fluorescence; actives lie on both sides; actives 2% (n = 130,000); AID 1918, 2009; B-score at 10 µM;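 active means signal ratio slope over the read window, or its plate-corrected B-score, at least 3 SD from the plate mean, either direction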;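 further: B-score of the F/F0 ratio slope over 7 to 12 s after thallium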
Active calls of the source: *; nt = not tested or not shown.

SMILES	ABCG2 block	PMI act hi M6P	PMI act	ABCB1 block	KCC2 mod	ROMK mod
COc1ccc(-n2c(C(C)n3nc(C)c([N+](=O)[O-])c3C)n[nH]c2=S)cc1 (centres undefined)	-1	1.1	1.1	0	-0.27	nt
COCCCNC(=S)Nc1cccc2ncccc12	10	0.5	0.9	1	2	0.59
COCCCn1c(=S)[nH]c2c(sc3ccccc32)c1=O	-5	1.4	1.3	-2	57*	5.3*
CC(=O)Nc1nc2ccccc2n1CCOc1ccccc1	27	1	1	0	0.37	nt
Cc1ccsc1/C=C(\C#N)C(=O)Nc1c(C)n(C)n(-c2ccccc2)c1=O	9	0.9	0.9	1	-1.2	0.39
CCOC(=O)N1CCC(=NNS(=O)(=O)c2cccc([N+](=O)[O-])c2)CC1	1	2.1*	1.7	0	0.45	1.5
Fc1ccc(N/N=C(/c2ccccc2)c2ccccn2)cc1	17	2*	1.4	1	1	-0.69
O=S(=O)(Nc1ccccc1N1CCCCC1)c1ccc(Cl)s1	17	1.1	1	2	12*	nt
CCCN1CCc2c(sc(NC(=S)NC(=O)c3ccccc3)c2C#N)C1	9	2*	1.6	1	-0.18	-0.35
COc1ccc(O)c(C(=O)c2cc(C#N)c(=O)n(-c3ccc(Cl)cc3)c2)c1	nt	nt	nt	nt	-0.72	nt
COCCNC(=O)/C(C#N)=C/C=C/c1ccccc1[N+](=O)[O-]	30	0.9	0.9	1	1.2	0.0055
CC(=O)c1ccc2noc(-c3ccc(C)cc3)c2c1	24	2*	1.9	0	-1.1	-1.5
Fc1ccccc1/C=N/NC(=S)Nc1ccc(Cl)cc1Cl	-2	1	0.9	-1	15*	nt
O=C(O)C(Cc1ccccc1)N1C(=O)/C(=C/c2cccc3ccccc23)SC1=S (centres undefined)	-11	0.9	0.8	0	-7.2*	nt
C=C1c2cc(C)ccc2NC(=O)N1c1ccccc1	6	2.9*	1.8	0	-0.0017	0.33
COc1cc(CNC2CCCC2)cc(OC)c1	-1	0.8	0.8	0	0.65	-0.038
O=c1c2cccnc2[nH]c(=S)n1CCCN1CCN(c2ccc(F)cc2)CC1	0	0.8	0.8	1	6*	0.038
CCOC(=O)CSc1cccc2cccnc12	3	1	1	0	15*	nt
COc1ccccc1/C=C/C(=O)NC(=S)N(C)C1CCCCC1	-2	0.9	0.8	-1	9.8*	nt
CCOc1ccc(NC(=O)c2ccc(-n3cccn3)nc2)cc1	3	1	0.9	0	0.083	0.057
COCCNC(=O)CSCc1cc(C)cc(C)c1	4	1.1	1.1	1	1.2	-1.3
Cc1ccc2c(C(=O)CN3CCN(C(=O)c4ccco4)CC3)c(C)[nH]c2c1	nt	nt	nt	nt	-0.11	nt
Cc1ccc(NC(=O)COC(=O)CCc2ccc(S(=O)(=O)N3CCOCC3)cc2)c(C)c1	-1	1	1	0	0.69	0.57
C/C(=N\NC(=O)c1ccc2c(c1)OCO2)c1ccc(O)cc1	nt	nt	nt	nt	-0.47	nt
COc1ccc(-n2c3c(cc(C(=O)NNc4ccccc4C)c2=O)C(=O)CC(C)(C)C3)cc1	-1	2*	1.9	0	-0.11	-0.44
SMILES	ABCG2 block	PMI act hi M6P	PMI act	ABCB1 block	KCC2 mod	ROMK mod
COC(=O)C(NNc1ccc(F)cc1)(NC(=O)c1ccccc1)C(F)(F)F (centres undefined)	1	2.9*	1.7	1	1.2	nt
Cc1nc2ccccn2c1C(=O)NN=C1C2CC3CC(C2)CC1C3	3	1	1.1	0	0.29	nt
CN(C(=O)COc1cc(=O)n(C)c2ccccc12)c1ccc(Cl)cc1	0	1	1	-2	nt	nt
OCC1(CCc2ccccc2)CCN(Cc2cc(Cl)ccc2O)CC1	0	0.8	0.8	0	-0.56	-0.37
O=C1S/C(=C\c2ccc(N3CCOCC3)o2)C(=O)N1Cc1c(F)cccc1Cl	132*	0.4	0.7	8	nt	nt
O=C(Cn1cnc2c(cnn2-c2ccccc2)c1=O)NCCc1ccccc1	0	1.1	1.1	0	-0.031	nt
O=C(N/N=C/c1ccco1)c1ccc(Br)o1	6	0.9	1	0	0.55	0.93
O=C1CN(C(=O)CSc2nc3ccccc3c(=O)n2Cc2ccc(F)cc2)c2ccccc2N1	17	0.9	0.9	13	19*	nt
CCn1c(-c2ccccc2)c[nH]c1=S	2	1.1	1	0	0.063	nt
O=C(Nc1nnc(-c2cccs2)o1)c1cccc(F)c1	nt	nt	nt	nt	26*	nt
CCn1ncc(Br)c1C(=O)N(C)C12CC3CC(CC(C3)C1)C2	10	1	1	1	-0.72	-4.5*
Cc1ccc(C2SCCN2C(=O)c2ccc([N+](=O)[O-])cc2)cc1 (centres undefined)	11	0.9	0.9	1	0.18	-0.39
Cc1cc(C(=O)Nc2sc3c(c2C#N)CCCC3)no1	2	0.9	0.7	0	3.7*	3.6*
CSc1cnn(-c2ccccc2)c(=O)c1SC	3	1.1	1	0	-0.025	nt
CCOc1ccc(NC(=O)CN2CCN(CC(=O)c3ccc(OCC)cc3)CC2)cc1	1	2*	1.6	1	nt	nt
Cc1ccc(C(=O)NNC(=O)CSc2n[nH]c(-c3cccnc3)n2)cc1	14	1	0.9	0	0.63	-1.1
CCOC(=O)C(=NCCCN1CCOCC1)NNc1cccc(C(F)(F)F)c1	2	2.1*	1.7	0	0.16	-1.9
COc1ccc2c(c1)c1ccccc1n2C	-2	0.9	0.9	0	1.1	-0.37
CCNC(=O)C1CCN(S(=O)(=O)c2ccc(F)cc2)CC1	10	1.1	1.1	1	0.26	1.2
O=C(/C=C/c1ccc(Cl)cc1)NC(=S)NN1CCCCC1c1cccnc1 (centres undefined)	10	0.8	0.7	2	6.2*	nt
O=c1c2ccc(Cl)cc2[nH]c(=S)n1CCC1=CCCCC1	-3	1.1	1	0	37*	-0.31
CCSc1cc(C2C(C(=O)OC)=C(C)NC3=C2C(=O)CCC3)c(C)o1 (centres undefined)	3	2.1*	1.1	0	1.6	nt
CN(C)c1ccc(/C=N/OC(=O)Nc2ccccc2Cl)cc1	1	0.9	1	0	0.29	1.9
